Most compounds without a hit are left out; they make up all but 4% or so of the library.
XBP1 UPR activ: activators of adaptive arm of unfolded protein response (XBP1); activation, % at 20 µM; CHO-XBP1 luciferase reporter, IRE1-XBP1 UPR activation, luminescence; percent of tunicamycin response, DMSO as zero; AID 463104; hit rate 0.33% among 330,000;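 active = versus positive control, 20 µM dose yields 30% or more activation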;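 note: 100% = tunicamycin at 10 µg/mL and 0% = DMSO only wells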
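Material – CHO cell line with stable XBP1 luciferase reporter · Buffer or medium – F12 plus 10% FBS · Compound – single point, 20 µM final compound, 1% DMSO · Schedule – 16-18 h cell attachment at 37 °C, then 6 h compound exposure · Signal – Steady-Glo luminescence read · Benchmarks – high control tunicamycin 10 µg/mL final, low control DMSO vehicle only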
UPR CHOP act: apoptotic UPR (CHOP) activation. CHO-CHOP luciferase reporter, luminescence; percent of tunicamycin response over DMSO baseline. activation, % at 10 µM. hit rate 0.34% among 330,000. AID 449763;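 active = at 10 µM dose, activation of 40% or more, normalized to positive control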;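 note: 100% = tunicamycin at 10 µg/mL and 0% = DMSO alone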
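System: CHO-CHOP luciferase reporter cell line; amount: 500 cells/well; buffer or medium: F12 medium containing 10% fetal bovine serum; incubation: 6 h compound exposure at 37 °C after overnight seeding; measured by: luciferase luminescence after 10 min with Steady-Glo reagent; evaluation: % reporter activation, DMSO baseline versus tunicamycin full activation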
ABHD5-PLIN5 inh: inhibitors of human ABHD5-perilipin-5 interaction | hit rate 0.78% among 360,000 | inhibition, % at 4 µM | AID 602281 | Split G. princeps luciferase complementation, luminescence, 4 h | Q00G26+Q8WTS1;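 active = inhibition above the mean inhibition across every tested compound plus 3 SD, cut at about 22% in these data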;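 note: 0% = DMSO only wells and the 100% control is not disclosed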
Mdm2-MdmX inh: human Mdm2/MdmX binding inhibition | hit rate 3% among 330,000 | SaOS-2 split-luciferase Mdm2/MdmX complementation, luminescence | inhibition, % at 8 µM | AID 485346 | O15151+Q00987;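 active = inhibition of at least 50% at 8 µM in the primary screen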
Exocytosis inh: blocks lytic granule exocytosis | TALL-104 LAMP-1 surface exposure, flow cytometry; cells stimulated with thapsigargin and PMA | inhibition, % at 10 µM | hit rate 0.66% among 360,000 | AID 651702;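 active = inhibition above about 55%, limit read from the data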
Mdm2 MdmX conf: human Mdm2/MdmX binding inhibition, confirmed | inhibition, % at 8 µM | shares compounds with Mdm2-MdmX inh | luminescent assay | hit rate 55% among 10,000; in the data active = inhibition above about 40%
FLuc counter: counter-screen for Mdm2/MdmX inhibitors: full-length luciferase. inhibition, % at 8 µM. shares compounds with Mdm2-MdmX inh. hit rate 77% among 6,200. SaOS-2 full-length luciferase counterscreen, luminescence;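 active = mean inhibition at 8 µM reaching about 37%, which flags the compound as non-specific, limit read from the data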;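 note: p53-null SaOS-2 cells with luciferase driven by a doxycycline-inducible promoter; compound on cells about two nights before reading with doxycycline added after day one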
Active calls of the source: *; · = no result given.

SMILES	XBP1 UPR activ	UPR CHOP act	ABHD5-PLIN5 inh	Mdm2-MdmX inh	Exocytosis inh	Mdm2 MdmX conf	FLuc counter
Oc1ccccc1C1CC(c2cccs2)=NC(c2ccc(Cl)cc2)N1 (stereo not given)	2	2	8	85*	21	86*	28
C=CCc1cccc(/C=N/NC(=O)C(=O)Nc2ccc(C)cc2)c1O	1	1	-1	4	0	·	·
Cc1ccc(N2CN=c3s/c(=C\c4cccnc4)c(=O)n3C2)cc1	1	0	0	66*	1	24	·
O=C(c1ccc(Br)s1)N1CCN(c2ccccn2)CC1	2	1	-2	-18	-1	·	·
CN1CC2=Cc3ccccc3OC23Oc2ccccc2C=C3C1	0	1	18	59*	-2	25	·
Cc1ccc(-n2nc3c(=O)n(CC(=O)NC(C)CCc4ccccc4)nc(C)c3c2C)cc1 (stereo not given)	-2	6	4	50*	3	9	·
Cc1ccc(S(=O)(=O)N(C)C)cc1NC(=O)COC(=O)CC1CCCC1	1	1	6	-7	-1	·	·
CC/C(=C(/CC)c1ccc(O)cc1)c1ccc(O)cc1	-3	-1	2	54*	5	48*	53*
Nc1ccn([C@@H]2O[C@H](CO)[C@@H](O)[C@@H]2O)c(=O)n1	·	·	2	·	-3	·	·
C=CCOc1c(Cl)cc(CNc2ccc(C)c(Cl)c2)cc1OC	5	-2	·	76*	·	77*	97*
COC(=O)c1cc(Cl)c(NC(=O)/C=C/c2ccc(OC)c(OC)c2)cc1OC	-1	-1	-3	19	-1	·	·
COc1cccc(C(=O)NC2CC3CCCC(C2)N3CC(=O)Nc2ccccc2C(F)(F)F)c1 (stereo not given)	-5	1	-1	18	12	·	·
COCCn1c(SCC(=O)Nc2cccc(F)c2)nc2c([nH]c3ccccc32)c1=O	0	1	2	88*	-2	66*	47*
CCOc1ccc(C(C#N)N2CCOCC2)cc1OC (stereo not given)	-2	-2	3	-21	0	·	·
COc1ccc2nc(Nc3nc(CSc4nc5ccccc5[nH]4)cc(=O)[nH]3)nc(C)c2c1	2	-1	4	65*	16	52*	46*
COc1ccc(S(=O)(=O)Nc2nnc(CC(C)C)s2)cc1	0	-1	7	24	-4	·	·
CCSC1(SCC)N=C(N)C2(C#N)C(c3ccccc3)NC3=C(CCC3)C12C#N (stereo not given)	-1	-2	-2	42	0	·	·
O=c1c2ccc(Cl)cc2nc(-c2cccc(C(F)(F)F)c2)n1O	5	20	-1	88*	1	39	·
O=C(CSc1nnc(SCc2ccccc2Cl)s1)N/N=C/c1ccc(C(=O)O)cc1	0	4	5	11	3	·	·
N/C(=C\C(=O)c1cc(Cl)ccc1O)C(Cl)(Cl)Cl	15	40	-4	95*	7	57*	54*
C=CC[C@@H](CC(=O)N[C@H](CO)Cc1ccccc1)C(=O)N[C@H](COC(=O)[C@@H](CC=C)Cc1ccc(F)cc1)C(C)(C)C	-3	-1	-11	37	0	·	·
COc1cc2c(cc1OC)CN(c1nc(CN3CCOCC3)nc3sc4c(c13)CCC(C)C4)CC2 (stereo not given)	3	2	5	64*	-2	28	74*
O=C(C1CCCO1)N1CCN(C(=S)Nc2ccc(Cl)cc2Cl)CC1 (stereo not given)	1	-4	3	2	-1	·	·
O=C(NCc1ccc(Cl)cc1)c1ccc(CNc2c(N3CCOCC3)c(=O)c2=O)cc1	-2	-1	-1	16	1	·	·
CCOc1ccc(Nc2oc(-c3cccc(Cl)c3)nc2C#N)cc1	6	2	0	51*	-2	1	·
SMILES	XBP1 UPR activ	UPR CHOP act	ABHD5-PLIN5 inh	Mdm2-MdmX inh	Exocytosis inh	Mdm2 MdmX conf	FLuc counter
Cc1ccc(NS(=O)(=O)c2ccc3c(c2)NC(=O)C(C)C(=O)N3)c(Br)c1 (stereo not given)	-4	-1	-1	29	13	·	·
Cc1cnn(C(=O)Cn2nc(C(F)F)c(Br)c2C)c1	-2	2	11	16	-1	·	·
CC1(C)C[C@H]2C3=CCC4[C@@]5(C)CC[C@H](O[C@@H]6O[C@H](C(=O)O)[C@@H](O)[C@H](O)[C@H]6O)[C@@](C)(CO)C5CC[C@@]4(C)[C@]3(C)C[C@H](O)[C@@]2(CO)[C@@H](O)[C@@H]1O (stereo not given in full)	-4	0	-4	7	8	·	·
O=C(O)Cn1cc(/C=C/[N+](=O)[O-])c2ccccc21	0	-1	15	12	-1	·	·
COc1cccc(OCCn2cccc2/C=C2/C(=N)N3OC(C)=CC3=NC2=O)c1	-2	0	-7	-37	-3	·	·
Cn1c(=O)c2c(SCC(=O)N3CCCc4ccccc43)nc(CC(C)(C)C)nc2n(C)c1=O	-2	4	8	69*	3	26	·
Cc1cccc(NC(=O)COC(=O)c2cccc3c2C(=O)c2ccccc2C3=O)c1C	1	5	-2	31	4	·	·
CCOC(=O)C1=C(C)NC(=O)CC1c1cc2c(cc1[N+](=O)[O-])OCO2 (stereo not given)	-1	3	1	-21	-3	·	·
O=C1c2ccccc2S(=O)(=O)N1Cc1nc2ccccc2s1	-11	-6	6	90*	-5	87*	33
COc1ccc(NC(=O)C(=O)c2cn(CC(=O)N3CCCC3)c3ccccc23)cc1	8	6	-4	58*	19	55*	89*
Cc1ccc(NC(=O)CN2C(=O)S/C(=C\c3ccccn3)C2=O)cc1C	-3	2	0	68*	-26	29	·
COc1ccc(-c2cc(-c3cccnc3)c(C#N)c(N)n2)cc1	10	16	-2	73*	8	9	·
Cc1ccc2c(c1)c1c3n2CCN(CC(O)CNC(C)C)C3CCC1 (stereo not given)	-2	3	8	29	33	·	·
N=c1c2c(n(Cc3ccc(Cl)cc3)c3c1CCC3)CCC2	-3	0	5	45	1	·	·
CN1CCC(NC(=O)c2cc(-c3cccc(Br)c3)nc3ccccc23)CC1	5	3	14	66*	1	38	65*
Cc1ccc(NC(=O)c2sc3nc(C)nc(N4CCN(c5ccccn5)CC4)c3c2C)c(C)c1	0	0	-4	19	-3	·	·
O=C1c2ccccc2C(=O)c2[nH]c(=O)[nH]c21	-5	3	-8	69*	12	44*	48*
Cc1cc(NC(c2ccc(Cl)cc2)c2ccc3cccnc3c2O)no1 (stereo not given)	1	8	6	63*	2	82*	27
Cn1cccc1/C=C1\SC(=Nc2ccc(O)cc2)NC1=O	18	3	12	68*	7	62*	160*
COC(=O)c1ccc(COc2ccc(-c3nnn(CC(N)=O)n3)cc2)cc1	-3	0	-1	56*	5	11	·
CC1(C)CC(=O)C(C2C3=C(CC(C)(C)CC3=O)Oc3ccccc32)C(=O)C1 (stereo not given)	-3	-1	2	0	-7	·	·
Cc1ccccc1Cn1cc(NC(=O)c2cc(-c3cccs3)on2)cn1	2	13	6	58*	1	13	·
Cc1oc(-c2ccccc2Cl)nc1CSCC(=O)N1CCCC1	1	0	5	78*	6	84*	26

Assay outcomes deposited in PubChem by several laboratories.
